pIC50, pKi: −log10 of the molar value.
Experiments:
[1] = Inhibition of Human immunodeficiency virus protease M9 mutant expressed in Escherichia coli using ArgGlu(EDANS)SerGlnAsnTyrProIleValGlnLys(DABCYL)Arg as substrate preincubated with compound for 0.5 to 1 min measured by fluorometric analysis at pH 6.5
[2] = test system: Human immunodeficiency virus 1; assay: Antiviral activity against Human immunodeficiency virus 1 HXB2 expressing wild type protease infected in human MT4 cells after 5 days by MTT assay; format: functional, organism-based; conditions: Human immunodeficiency virus 1, HXB2, MT4, 120 h
[3] = test system: Human immunodeficiency virus 1; assay: Antiviral activity against Human immunodeficiency virus 1 HXB2 expressing protease M10 mutant infected in human MT4 cells after 5 days by MTT assay; format: functional, organism-based; conditions: Human immunodeficiency virus 1, HXB2, MT4, 120 h
[4] = test system: Human immunodeficiency virus 1; assay: Antiviral activity against Human immunodeficiency virus 1 HXB2 expressing protease M8 mutant infected in human MT4 cells after 5 days by MTT assay; format: functional, organism-based; conditions: Human immunodeficiency virus 1, HXB2, MT4, 120 h
[5] = Inhibition of wild type Human immunodeficiency virus protease expressed in Escherichia coli using ArgGlu(EDANS)SerGlnAsnTyrProIleValGlnLys(DABCYL)Arg as substrate preincubated with compound for 0.5 to 1 min measured by fluorometric analysis at pH 6.5
[6] = test system: Human immunodeficiency virus 1; assay: Antiviral activity against Human immunodeficiency virus 1 HXB2 expressing protease M9 mutant infected in human MT4 cells after 5 days by MTT assay; format: functional, organism-based; conditions: Human immunodeficiency virus 1, HXB2, MT4, 120 h
[7] = test system: Human immunodeficiency virus 1; assay: Antiviral activity against Human immunodeficiency virus 1 HXB2 expressing protease M5 mutant infected in human MT4 cells after 5 days by MTT assay; format: functional, organism-based; conditions: Human immunodeficiency virus 1, HXB2, MT4, 120 h
Method in brief: (§1)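 MT-4 cells (AIDS Research and Reference Reagent Program) exposed to 50% tissue culture infective doses (TCID₅₀) of virus with various concentrations of test compound for 5 days. MTT solution then added and absorbance measured. Mutant strains carry 10–17 resistance mutations with phenotypic resistance to marketed PIs; all include I84V except M7. IC₅₀ reported.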

[8] = test system: Human immunodeficiency virus 1; assay: Antiviral activity against Human immunodeficiency virus 1 HXB2 expressing protease M3 mutant infected in human MT4 cells after 5 days by MTT assay; format: functional, organism-based; conditions: Human immunodeficiency virus 1, HXB2, MT4, 120 h; method in brief: as §1
[9] = test system: Human immunodeficiency virus 1; assay: Antiviral activity against Human immunodeficiency virus 1 HXB2 expressing protease M6 mutant infected in human MT4 cells after 5 days by MTT assay; format: functional, organism-based; conditions: Human immunodeficiency virus 1, HXB2, MT4, 120 h; method in brief: as §1
[10] = test system: Human immunodeficiency virus 1; assay: Antiviral activity against Human immunodeficiency virus 1 HXB2 expressing protease M7 mutant infected in human MT4 cells after 5 days by MTT assay; format: functional, organism-based; conditions: Human immunodeficiency virus 1, HXB2, MT4, 120 h; method in brief: as §1
[11] = Inhibition of Human immunodeficiency virus protease M8 mutant expressed in Escherichia coli using ArgGlu(EDANS)SerGlnAsnTyrProIleValGlnLys(DABCYL)Arg as substrate preincubated with compound for 0.5 to 1 min measured by fluorometric analysis at pH 6.5
[12] = test system: Human immunodeficiency virus 1; assay: Antiviral activity against Human immunodeficiency virus 1 HXB2 expressing protease M4 mutant infected in human MT4 cells after 5 days by MTT assay; format: functional, organism-based; conditions: Human immunodeficiency virus 1, HXB2, MT4, 120 h; method in brief: as §1
[13] = Inhibition of Human immunodeficiency virus protease M10 mutant expressed in Escherichia coli using ArgGlu(EDANS)SerGlnAsnTyrProIleValGlnLys(DABCYL)Arg as substrate preincubated with compound for 0.5 to 1 min measured by fluorometric analysis at pH 6.5

SMILES	pKi [1]	pIC50 [2]	pIC50 [3]	pIC50 [4]	pKi [5]	pIC50 [6]	pIC50 [7]	pIC50 [8]	pIC50 [9]	pIC50 [10]	pKi [11]	pIC50 [12]	pKi [13]
CC(C)CN(C[C@@H](O)[C@H](Cc1ccccc1)NC(=O)O[C@H]1CO[C@H]2OCC[C@H]21)S(=O)(=O)c1ccc2c(c1)CCN2	8.82	8.41	5.77	6.97	9.92	6.72	6.92	7.10	7.52	8.12	9.20	6.76	8.00
COC(=O)N[C@H](C(=O)N[C@@H](Cc1ccccc1)[C@@H](O)CN(Cc1ccc(-c2ccccn2)cc1)NC(=O)[C@@H](NC(=O)OC)C(C)(C)C)C(C)(C)C [ATAZANAVIR]	7.08	8.46	5.48	6.12	> 10.00	5.60	6.55	6.46	6.37	6.98	8.55	6.22	6.77
